Laboratory results: ChEMBL document CHEMBL4354876, “A Selective Modulator of Peroxisome Proliferator-Activated Receptor γ with an Unprecedented Binding Mode” (J Med Chem, 2020)
Active and inactive are the calls of the source. The calls are words filed in the database; no cut-off is given here.

Legend:
NHDF [1] = test: (§1) Induction of adipogenesis in NHDF assessed as reduction in fibroblast differentiation into matured adipocytes at 2 uM administered on day 3 of differentiation 1 and day 5 of differentiation 2 followed by media refreshment at 2 days interval up to 13 days and measured on day 14 by Oil red O staining based light microscopic analysis; type: cell-based; conditions: human
In short: (§2)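 Primary human fibroblasts (NHDF) were differentiated to mature adipocytes and treated with ligand or DMSO; the test compound was used at 0.2, 2 and 20 µM and the reference at 2 µM. Lipid accumulation was read by Oil Red O staining, with four replicates.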

[2] = target: T1, Peroxisome proliferator-activated receptor gamma (Homo sapiens) (UniProt P37231); test: Selective modulation of PPARgamma in human HepG2 cells assessed as induction of adiponectin mRNA expression at 1 uM measured after 12 hrs by qPCR analysis; type: cell-based
T1 sequence (whole entry): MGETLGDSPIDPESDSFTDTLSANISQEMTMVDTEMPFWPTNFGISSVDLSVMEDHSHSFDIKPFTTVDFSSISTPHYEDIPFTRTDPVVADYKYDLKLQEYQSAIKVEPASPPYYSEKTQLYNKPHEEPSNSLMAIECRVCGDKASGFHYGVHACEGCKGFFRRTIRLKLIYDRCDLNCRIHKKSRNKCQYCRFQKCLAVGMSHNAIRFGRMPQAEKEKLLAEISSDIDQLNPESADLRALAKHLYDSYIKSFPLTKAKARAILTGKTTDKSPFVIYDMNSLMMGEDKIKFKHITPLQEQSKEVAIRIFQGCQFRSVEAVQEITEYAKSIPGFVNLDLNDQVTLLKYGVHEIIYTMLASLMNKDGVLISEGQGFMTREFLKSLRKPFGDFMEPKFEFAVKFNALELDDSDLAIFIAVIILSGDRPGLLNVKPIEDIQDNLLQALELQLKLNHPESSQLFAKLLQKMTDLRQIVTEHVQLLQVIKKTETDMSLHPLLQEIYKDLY
In short: (§3)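 HepG2 cells were incubated with test compound at 1 µM. mRNA of the PPARγ target genes adiponectin and ANGPTL4 was quantified. Mean±S.E.M., n≥3.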

[3] = Partial agonist activity at recombinant PPARgamma LBD/N-terminal GFP-fused RXRalpha mutant LBD (unknown origin) assessed as increase in biotinylated-CBP peptide recruitment measured after 2 hrs by HTRF assay; parameters: species or system Homo sapiens
In short: (§4)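 Cell-free HTRF assay of coactivator peptide recruitment (CBP or SRC-1) to the recombinant PPARγ:RXRα heterodimer.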

[4] = Partial agonist activity at recombinant PPARgamma LBD/N-terminal GFP-fused RXRalpha mutant LBD (unknown origin) assessed as increase in biotinylated-SRC1 peptide recruitment measured after 2 hrs by HTRF assay; parameters: species or system Homo sapiens; in short: as §4
[5] = target: T2, Peroxisome proliferator-activated receptor alpha (Homo sapiens, UniProt Q07869); test: Partial agonist activity at Gal4-fused PPARalpha LBD (unknown origin) expressed in HEK293T cells after 14 to 16 hrs by dual-Glo luciferase assay; type: cell-based
T2 sequence (Q07869 whole entry): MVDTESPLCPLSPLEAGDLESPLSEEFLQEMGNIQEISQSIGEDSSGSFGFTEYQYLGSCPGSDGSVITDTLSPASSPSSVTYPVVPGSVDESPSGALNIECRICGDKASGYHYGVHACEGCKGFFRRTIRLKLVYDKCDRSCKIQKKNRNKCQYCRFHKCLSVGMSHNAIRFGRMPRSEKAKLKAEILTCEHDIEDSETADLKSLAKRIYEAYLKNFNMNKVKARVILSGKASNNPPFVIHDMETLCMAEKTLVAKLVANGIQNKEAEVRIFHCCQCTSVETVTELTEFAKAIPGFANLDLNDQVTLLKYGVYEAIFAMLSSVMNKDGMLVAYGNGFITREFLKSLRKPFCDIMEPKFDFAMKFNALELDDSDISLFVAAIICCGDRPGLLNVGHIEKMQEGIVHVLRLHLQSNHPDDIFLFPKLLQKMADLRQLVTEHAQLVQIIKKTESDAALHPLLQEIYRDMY
In short: (§5)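 Gal4 hybrid reporter assay in transiently transfected HEK293T cells. Constructs fuse the yeast Gal4 DNA-binding domain to the human receptor LBD. Firefly luciferase is the reporter. Constitutive renilla luciferase monitors transfection efficiency and toxicity. EC50 and maximal relative activation are reported as mean±S.E.M., n≥3.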

[6] = target: T3, Bile acid receptor (Homo sapiens) (UniProt Q96RI1); test: Agonist activity at FXR (unknown origin) at 10 uM
T3 sequence (whole entry): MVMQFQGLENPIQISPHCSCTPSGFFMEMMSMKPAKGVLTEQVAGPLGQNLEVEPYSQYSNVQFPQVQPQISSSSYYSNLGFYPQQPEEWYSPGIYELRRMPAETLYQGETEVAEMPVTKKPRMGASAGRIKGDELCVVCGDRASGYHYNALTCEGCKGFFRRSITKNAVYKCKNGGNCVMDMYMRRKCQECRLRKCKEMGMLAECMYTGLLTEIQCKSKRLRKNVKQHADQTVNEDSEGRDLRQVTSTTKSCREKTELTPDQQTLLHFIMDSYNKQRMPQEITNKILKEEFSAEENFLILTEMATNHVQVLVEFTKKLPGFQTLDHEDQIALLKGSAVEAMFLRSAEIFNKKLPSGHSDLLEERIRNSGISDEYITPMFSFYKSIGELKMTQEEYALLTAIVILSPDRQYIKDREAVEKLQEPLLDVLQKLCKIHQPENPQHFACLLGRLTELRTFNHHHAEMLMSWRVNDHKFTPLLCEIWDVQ

[7] = target: Retinoic acid receptor (Homo sapiens) (UniProt P13631+P10826+P10276); test: Agonist activity at RAR (unknown origin) at 10 uM; type: protein assay
[8] = target: T4, Peroxisome proliferator-activated receptor delta (Homo sapiens) (UniProt Q03181); test: Partial agonist activity at Gal4-fused PPARdelta LBD (unknown origin) expressed in HEK293T cells after 14 to 16 hrs by dual-Glo luciferase assay relative to L165041; type: cell-based; in short: as §5
T4 sequence (whole entry): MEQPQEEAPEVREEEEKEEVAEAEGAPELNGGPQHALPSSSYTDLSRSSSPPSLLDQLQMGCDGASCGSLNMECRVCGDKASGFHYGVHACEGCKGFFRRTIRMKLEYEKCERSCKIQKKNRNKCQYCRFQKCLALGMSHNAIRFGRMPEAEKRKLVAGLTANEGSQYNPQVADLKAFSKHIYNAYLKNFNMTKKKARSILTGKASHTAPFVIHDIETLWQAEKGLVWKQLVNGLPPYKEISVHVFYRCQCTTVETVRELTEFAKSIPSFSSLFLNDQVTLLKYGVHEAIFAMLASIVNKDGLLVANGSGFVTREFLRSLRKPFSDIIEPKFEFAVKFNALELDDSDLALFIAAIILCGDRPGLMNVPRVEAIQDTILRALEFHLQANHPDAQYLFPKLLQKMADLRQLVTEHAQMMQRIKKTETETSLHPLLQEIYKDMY

[9] = target: T5, Peroxisome proliferator-activated receptor gamma (Homo sapiens, UniProt P37231); test: Partial agonist activity at Gal4-fused PPARgamma LBD (unknown origin) expressed in HEK293T cells after 14 to 16 hrs by dual-Glo luciferase assay; type: cell-based; in short: as §5
T5 sequence (P37231 whole entry): T1 sequence (whole entry)

NHDF [10] = test: as §1, with “adipocytes at 0.2 to 20 uM administered” for “adipocytes at 2 uM administered”; type: cell-based; conditions: human; in short: as §2
[11] = target: T5, Peroxisome proliferator-activated receptor gamma; test: Partial agonist activity at recombinant N-terminal GFP-fused PPARgamma LBD (unknown origin) assessed as increase in biotinylated-SRC1 peptide recruitment measured after 2 hrs by HTRF assay
[12] = target: Liver X receptor (Homo sapiens) (UniProt Q13133+P55055); test: Agonist activity at LXR (unknown origin) at 10 uM; type: protein assay
[13] = target: T5, Peroxisome proliferator-activated receptor gamma; test: Selective modulation of PPARgamma in human HepG2 cells assessed as induction of ANGPTL4 mRNA expression at 1 uM measured after 12 hrs by qPCR analysis; type: cell-based; conditions: hepg2, 12 h; in short: as §3
[14] = Stability in Sprague-Dawley rat liver microsomes assessed as parent compound remaining at 10 uM after 60 mins by HPLC analysis; type: ADME, Microsome; conditions: read-out: Stability
In short: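 Incubation with rat liver microsomes, measuring compound remaining after 60 minutes.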

[15] = target: Retinoid X receptor (Homo sapiens) (UniProt P28702+P48443+P19793); test: Agonist activity at RXR (unknown origin) at 10 uM; type: protein assay
[16] = target: T6, Peroxisome proliferator-activated receptor delta (Homo sapiens, UniProt Q03181); test: Partial agonist activity at Gal4-fused PPARdelta LBD (unknown origin) expressed in HEK293T cells after 14 to 16 hrs by dual-Glo luciferase assay; type: cell-based; in short: as §5
T6 sequence (Q03181 whole entry): T4 sequence (whole entry)

[17] = target: T1, Peroxisome proliferator-activated receptor gamma (Homo sapiens); test: Partial agonist activity at Gal4-fused PPARgamma LBD (unknown origin) expressed in HEK293T cells after 14 to 16 hrs by dual-Glo luciferase assay relative to pioglitazone; type: cell-based; in short: as §5
[18] = target: T7, Peroxisome proliferator-activated receptor alpha (Homo sapiens) (UniProt Q07869); test: Partial agonist activity at Gal4-fused PPARalpha LBD (unknown origin) expressed in HEK293T cells after 14 to 16 hrs by dual-Glo luciferase assay relative to GW7647; type: cell-based; in short: as §5
T7 sequence (whole entry): T2 sequence (Q07869 whole entry)

[19] = target: T5, Peroxisome proliferator-activated receptor gamma; test: Partial agonist activity at recombinant N-terminal GFP-fused PPARgamma LBD (unknown origin) assessed as increase in biotinylated-CBP peptide recruitment measured after 2 hrs by HTRF assay
In short: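 Cell-free HTRF assay of CBP coactivator recruitment to recombinant PPARγ protein.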

Retinoic acid receptor (Homo sapiens), sequence (P10276 whole entry, looked up, the tested form may be a part): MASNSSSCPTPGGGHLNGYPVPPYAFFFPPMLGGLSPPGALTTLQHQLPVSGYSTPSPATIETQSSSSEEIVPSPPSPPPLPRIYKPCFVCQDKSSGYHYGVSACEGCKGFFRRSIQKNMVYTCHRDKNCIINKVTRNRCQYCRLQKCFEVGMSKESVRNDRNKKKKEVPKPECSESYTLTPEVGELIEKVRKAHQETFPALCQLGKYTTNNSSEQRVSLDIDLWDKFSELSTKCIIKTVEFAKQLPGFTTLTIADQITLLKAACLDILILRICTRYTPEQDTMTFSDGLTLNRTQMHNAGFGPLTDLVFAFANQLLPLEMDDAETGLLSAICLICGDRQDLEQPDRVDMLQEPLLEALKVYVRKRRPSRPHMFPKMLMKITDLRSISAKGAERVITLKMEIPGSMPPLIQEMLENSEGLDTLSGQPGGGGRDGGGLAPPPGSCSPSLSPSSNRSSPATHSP
Retinoic acid receptor (Homo sapiens), sequence (P10826 whole entry, looked up, the tested form may be a part): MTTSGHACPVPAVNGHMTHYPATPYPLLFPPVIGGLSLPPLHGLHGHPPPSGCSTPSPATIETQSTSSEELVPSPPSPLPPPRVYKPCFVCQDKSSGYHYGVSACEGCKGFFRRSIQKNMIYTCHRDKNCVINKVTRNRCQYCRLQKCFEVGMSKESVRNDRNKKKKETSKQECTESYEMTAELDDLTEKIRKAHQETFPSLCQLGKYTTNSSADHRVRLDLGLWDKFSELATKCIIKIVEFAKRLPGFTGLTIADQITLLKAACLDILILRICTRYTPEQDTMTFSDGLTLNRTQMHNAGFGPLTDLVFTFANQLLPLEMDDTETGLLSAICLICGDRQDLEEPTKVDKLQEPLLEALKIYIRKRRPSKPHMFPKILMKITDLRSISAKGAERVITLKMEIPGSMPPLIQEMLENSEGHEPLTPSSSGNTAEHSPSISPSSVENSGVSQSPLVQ
Retinoic acid receptor (Homo sapiens), sequence (P13631 whole entry, looked up, the tested form may be a part): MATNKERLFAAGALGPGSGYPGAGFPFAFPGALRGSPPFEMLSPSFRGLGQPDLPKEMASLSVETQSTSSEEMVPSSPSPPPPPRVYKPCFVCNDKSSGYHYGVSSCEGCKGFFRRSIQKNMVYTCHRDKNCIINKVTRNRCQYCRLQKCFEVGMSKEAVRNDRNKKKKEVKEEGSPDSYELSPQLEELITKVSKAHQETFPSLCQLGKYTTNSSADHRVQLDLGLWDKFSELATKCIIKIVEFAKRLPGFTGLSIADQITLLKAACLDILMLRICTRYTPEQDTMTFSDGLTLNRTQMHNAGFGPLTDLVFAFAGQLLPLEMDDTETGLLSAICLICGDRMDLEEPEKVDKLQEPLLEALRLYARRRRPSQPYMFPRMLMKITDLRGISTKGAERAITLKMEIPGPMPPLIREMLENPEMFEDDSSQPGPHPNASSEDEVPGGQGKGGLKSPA
Retinoid X receptor (Homo sapiens), sequence (P19793 whole entry, looked up, the tested form may be a part): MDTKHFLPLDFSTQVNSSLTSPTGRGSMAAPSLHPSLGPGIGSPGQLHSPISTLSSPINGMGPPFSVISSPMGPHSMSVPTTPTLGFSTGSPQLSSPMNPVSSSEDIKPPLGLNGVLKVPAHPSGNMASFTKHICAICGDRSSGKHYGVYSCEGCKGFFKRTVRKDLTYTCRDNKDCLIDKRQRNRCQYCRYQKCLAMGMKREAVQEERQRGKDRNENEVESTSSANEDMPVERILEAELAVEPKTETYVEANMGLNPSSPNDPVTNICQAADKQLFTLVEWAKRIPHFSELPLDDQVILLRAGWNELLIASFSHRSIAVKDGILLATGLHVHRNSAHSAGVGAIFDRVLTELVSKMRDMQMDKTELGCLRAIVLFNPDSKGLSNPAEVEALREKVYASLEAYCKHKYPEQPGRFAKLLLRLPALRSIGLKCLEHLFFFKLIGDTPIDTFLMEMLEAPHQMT
Retinoid X receptor (Homo sapiens), sequence (P28702 whole entry, looked up, the tested form may be a part): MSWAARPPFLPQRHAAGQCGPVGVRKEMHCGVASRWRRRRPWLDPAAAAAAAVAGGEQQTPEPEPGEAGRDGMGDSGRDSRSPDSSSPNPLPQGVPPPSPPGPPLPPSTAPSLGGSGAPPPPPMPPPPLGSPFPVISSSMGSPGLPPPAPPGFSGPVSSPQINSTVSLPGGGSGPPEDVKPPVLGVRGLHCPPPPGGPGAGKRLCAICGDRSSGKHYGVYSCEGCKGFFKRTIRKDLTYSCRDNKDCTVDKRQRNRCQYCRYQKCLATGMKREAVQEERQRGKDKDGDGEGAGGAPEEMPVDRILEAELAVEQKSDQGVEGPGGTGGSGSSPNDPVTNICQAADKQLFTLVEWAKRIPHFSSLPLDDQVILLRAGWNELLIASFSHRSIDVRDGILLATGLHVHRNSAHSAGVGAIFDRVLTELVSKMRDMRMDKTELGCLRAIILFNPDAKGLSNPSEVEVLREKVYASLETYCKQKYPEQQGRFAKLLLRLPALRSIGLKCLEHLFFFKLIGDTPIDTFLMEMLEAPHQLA
Retinoid X receptor (Homo sapiens), sequence (P48443 whole entry, looked up, the tested form may be a part): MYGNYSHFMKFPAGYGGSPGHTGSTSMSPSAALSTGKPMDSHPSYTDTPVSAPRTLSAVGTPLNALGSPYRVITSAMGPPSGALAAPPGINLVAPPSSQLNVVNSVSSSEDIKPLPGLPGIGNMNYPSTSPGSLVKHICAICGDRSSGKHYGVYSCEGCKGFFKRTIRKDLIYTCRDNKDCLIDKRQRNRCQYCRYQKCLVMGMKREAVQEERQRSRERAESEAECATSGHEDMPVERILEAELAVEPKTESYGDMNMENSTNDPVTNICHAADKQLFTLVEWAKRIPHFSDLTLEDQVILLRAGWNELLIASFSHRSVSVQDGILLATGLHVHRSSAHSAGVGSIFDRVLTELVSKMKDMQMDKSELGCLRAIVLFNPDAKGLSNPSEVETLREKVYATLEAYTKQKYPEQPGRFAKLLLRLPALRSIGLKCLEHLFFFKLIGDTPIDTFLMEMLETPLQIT

Row | Compound | Activity (NHDF [1]) | Activity [2] | EC50 [3] [nM] | EC50 [4] [nM] | EC50 [5] [nM] | Activity [6] | Activity [7] | max activation [8] [%] | EC50 [9] [nM] | Activity (NHDF [10]) | EC50 [11] [nM] | Activity [12] | Activity [13] | remaining at 1 h, 10 µM [14] [%] | Activity [15] | EC50 [16] [nM] | max activation [17] [%] | max activation [18] [%] | EC50 [19] [nM]
1 | CN(CCOc1ccc(CC2SC(=O)NC2=O)cc1)c1ccccn1 (configuration not stated) [ROSIGLITAZONE] | Toxic | Active | 121 | 116 | – | – | – | – | – | – | – | – | – | – | – | – | – | – | –
2 | CCCCCCC(Sc1nc2ccc(NS(=O)(=O)c3ccc(Cl)cc3Cl)cc2s1)C(=O)O (configuration not stated) | – | Active | 437 | 887 | 500 | inactive | inactive | 12 | 2.2 | Non-Toxic | 107 | inactive | Not Active | 80 | inactive | 400 | 67 | 29 | 197
